Out of some 2,500 compounds screened, about 1,200 (48%) were called active. The set was probably picked from earlier hits. The list shows a part of the results. Unmarked numbers belong to inactive results.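 How the source made its calls: active means mean activation above the low control average plus 3 SD, as set in the primary screen (cut at about 12% in these data); inactive means the rest.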

This assay has as its target Troponin I, cardiac muscle (Homo sapiens) + Troponin T, cardiac muscle (Homo sapiens) + Troponin C, slow skeletal and cardiac muscles (Homo sapiens) (UniProt P19429+P45379+P63316). Kind of assay: cardiac RTF calcium sensitivity activators, confirmation, biochemical, IANBD-TnC fluorescence, triplicate (AID 504383).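 Further: 0% = DMSO at 0.472 mM calcium and 100% = DMSO at 2.9 mM calcium.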 The following applies: IANBD-labeled cardiac RTF, Ca2+ sensitivity fluorescence; at 7.2 µM; hits give high values; scaled from EC20 to saturating calcium; tested at EC20 calcium, 0.472 mM. In a few lines: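 Assay system: labelled regulated thin filaments / Timing: 15 min at 25 °C / Detection: fluorescence intensity of labelled filaments / Measure: fluorescence gain scaled between EC20 and EC100 calcium controls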
As to `N#C/C(=C/c1ccc(N2CCOCC2)o1)C(=O)Nc1ccccc1`, the activation is 2.26%.
As to `CCOC(=O)C1=C(COC(=O)c2ccc3ccccc3c2O)NC(=O)NC1C` (configuration not stated), the activation was 6.83%.
For the compound `COc1ccc(Cn2nnc3ccccc32)cc1`, the activation is 8.45%.
The value for `CC(=O)c1sc2nc(-c3cccs3)cc(C(F)(F)F)c2c1N` was -0.48%; that for `CCc1ccccc1NC(=O)COc1ccc2c(=O)c(Oc3cc(C)ccc3C)coc2c1` was 2310% (active); that for `O=C(NC(NC(=S)Nc1ccccc1C(=O)O)C(Cl)(Cl)Cl)c1ccco1` (configuration not stated) was 5.56%.
Consider `CC(C)Sc1nc2ccc(Br)cc2[nH]1`, for which the activation is 56.5% (active).
Take `Oc1[nH]c2ccccc2c1N=Nc1ccccc1`: the activation was 26.4% (active).
For the compound `O=C1S/C(=C\c2ccc(N3CCOCC3)o2)C(=O)N1Cc1c(F)cccc1Cl`, the activation was 788% (active).
Consider `CCOc1ccc2ccccc2c1CNCCN1CCOCC1`, for which the activation is 27% (active).
On to `COc1cc(/C=C(\C#N)c2nc3ccccc3s2)ccc1OCC(=O)Nc1ccccc1`, for which the activation is 92.9% (active).
The value for `Cc1ccc(-n2nc(C)c(=O)c(-c3ccccc3)c2NC(=O)c2cccs2)cc1` was 11.8% (active); that for `COCCNC(=O)/C(C#N)=C/c1ccc(N2CCOCC2)o1` was 9.29%.
With `CCC1C/C(=C\c2cc(OC)c(OC)cc2OC)C(=O)/C(=C/c2cc(OC)c(OC)cc2OC)C1` (configuration not stated), the activation was 21.3% (active).
As to `O=C(O)C1CC(O)CN1C(=O)c1ccco1` (configuration not stated), the activation was 5.9%.
Regarding `CCOC(=O)C1(CCc2ccccc2)CCN(C(=O)c2occc2C)CC1`, the activation is 9.68%.
The value for `Cc1ccc(NC2OC(C(O)CO)C(O)C2O)cc1[N+](=O)[O-]` (configuration not stated) was 8.56%; that for `CCCNS(=O)(=O)c1ccc2c(c1)n(C)c(=O)n2C` was 12.4% (active); that for `COc1ccc(Cl)cc1NC(=O)CN(C)C(=O)c1ccc(N2CCCCCC2)c([N+](=O)[O-])c1` was 59.6% (active).
The value for `CCCC[C@H]1COCCS(=O)(=O)N1Cc1ccc(F)cc1` was 0.38%.
For `OCCN1CCN(CC(O)COc2ccc(C34CC5CC(CC(C5)C3)C4)cc2)CC1` (configuration not stated), the activation was 90.4% (active).
The value for `CCN(CC)c1ccc2cc(C(C)=O)c(=O)oc2c1` was 0.78%; that for `O=[N+]([O-])c1ccc(N(c2ccccc2)c2ccccc2)cc1` was 14.5% (active).
As for `CCN(CC)CCCNc1ccc2ncn3c4ccc(O)cc4c(=O)c1c23`, the activation was -1.43%.
Regarding `S=C(Nc1cc(Cl)ccc1Oc1ccccc1)N1CCN(c2ccccn2)CC1`, the activation is 102% (active).
The value for `COc1ccc(CNC(=O)c2cc3c(s2)CS(=O)C3)cc1` (configuration not stated) was 6.8%; that for `C(=Cc1c[nH]c2ccccc12)c1nccc2ccccc12` was 16.3% (active); that for `CCCCCCC(=O)N/N=C/c1ccco1` was 7.23%.
On to `C/C(=N/NC(=O)CNC(=O)Cc1ccccc1)c1ccco1`, for which the activation is 5.62%.
The value for `Cc1cccc(/C=N/n2c(-c3ccncc3)n[nH]c2=S)c1` was 39.4% (active); that for `C=CCNC(=O)NC(=O)COC(=O)CC(NC(N)=O)c1ccc(Cl)cc1` (configuration not stated) was 154% (active); that for `N#C/C(=C\c1ccc(Sc2ccc(Cl)cc2)o1)c1nc2ccccc2[nH]1` was 7.23%.
With `Cc1c2ccccc2nc2c(F)c(NCCO)c(F)c(F)c12`, the activation was 159% (active).
On to `O=C(CSc1nnc(-c2ccco2)o1)NC1CCCCC1`, for which the activation was 6.06%.
The value for `O=C(NCCc1ccc(F)cc1)c1cccc2c1C(=O)c1ccc(N3CCC(Cc4ccccc4)CC3)cc1S2(=O)=O` was 107% (active); that for `Cc1ccccc1N=Cc1cc2c(cc1O)OC(N)=C(C#N)C2c1ccccc1` (configuration not stated) was 15.4% (active); that for `Cc1csc(NS(=O)(=O)c2cccc([N+](=O)[O-])c2)n1` was 10.9%.
The value for `COc1ccc(-c2cc(C(F)(F)F)nc(S(=O)(=O)CCCC(=O)Nc3cc(C)on3)n2)cc1OC` was 16.4% (active).
With `COc1ccc(/C=N/NC(=O)c2cccc([N+](=O)[O-])c2)cc1O`, the activation was 15.3% (active).
The value for `COc1ccc2ccccc2c1C(O)c1nccn1C` (configuration not stated) was 58% (active).
As to `COc1ccc(CC(=O)N(C)Cc2cccc(F)c2)cc1S(=O)(=O)N1CCOCC1`, the activation is 12.3% (active).
With `CCCCn1c(=O)[nH]c2nc3cc(N)ccc3nc2c1=O`, the activation is 0.26%.
The value for `Cc1ccc(NC(=O)C(C)Sc2nnc(C)n2C2CC2)cc1S(=O)(=O)N1CCOCC1` (configuration not stated) was 7.55%.
As to `CCCCN(C(=O)c1ccc2c(c1)OCCO2)c1c(N)n(CCCC)c(=O)[nH]c1=O`, the activation was 3.97%.
As for `Cc1ccc(Cn2c(O)c(N=NC(=S)Nc3ccccc3F)c3cc(S(=O)(=O)N4CCOCC4)ccc32)cc1`, the activation is 17.5% (active).
The value for `COc1ccccc1NS(=O)(=O)c1cc(C(=O)NCCN2CCOCC2)ccc1Cl` was 2.55%.
Consider `C=CCn1c(C)cc(-c2csc(N)n2)c1C`, for which the activation is 9.08%.
The value for `O=C1C2C3C=CC(C4CC34)C2C(=O)N1/N=C/c1ccc(-c2ccc(F)cc2[N+](=O)[O-])o1` (configuration not stated) was 23.2% (active); that for `CCN(CC)c1ccc(C=Nc2cc(C)ccc2C)c(O)c1` was 15.7% (active); that for `COc1ccc(OC)c(/C=C/c2nc3ccccc3[nH]c2=O)c1` was 6.55%.
In the case of `CCOC(=O)c1ccc(-c2c(-c3ccc4c(c3)OCO4)noc2C)cc1F`, the activation was 12% (active).
For the compound `Cc1nc2ccc(Cl)cc2nc(C)/c1=N\O`, the activation is 6.95%.
The value for `COc1ccc(C(=O)c2sc3nc(C)cc(-c4cccs4)c3c2N)cc1` was 24.7% (active).
The value for `Cc1ncoc1C(=O)N1CCc2c([nH]c3ccccc23)C1C(C)(C)C` (configuration not stated) was 2.53%; that for `Cc1c(C(=O)NCc2ccco2)cccc1[N+](=O)[O-]` was 11.7% (active); that for `COC(=O)CCCCCN1C(=O)/C(=C\c2ccncc2)SC1=S` was 4.31%.
With `O=C(N1CCOCC1)N1CCC(n2nnc3ccccc32)CC1`, the activation is 5.64%.
With `CCOC(=O)c1c(NC(=O)c2ccno2)c2cc([N+](=O)[O-])ccc2n1C`, the activation is 4.78%.
For `O=C(COC(=O)/C=C/c1ccccc1[N+](=O)[O-])NNC(=O)c1ccc(F)cc1`, the activation is 9.23%.
`CN(C)c1ccc(NC2=C([N+](=O)[O-])CS(=O)(=O)C2)cc1`: the activation was 12.2% (active).
`CC1=Nc2ccccc2/C1=C\c1nc(-c2ccc(F)cc2)oc1O`: the activation was 7.33%.
The value for `COc1cc2nc(/C=C/c3ccc(N(C)C)cc3)sc2cc1SC` was -0.52%.

The record behind these values is PubChem BioAssay AID504383 (The Scripps Research Institute Molecular Screening Center, 2011).
